From ChEMBL document CHEMBL5608194, “Novel neuroprotective 5,6-dihydropyrido[2',1':2,3]imidazo[4,5-c]quinoline derivatives acting through cholinesterase inhibition and CB2 signaling modulation” (Eur J Med Chem, 2024)
Active and inactive are the calls of the source. No cut-off for these calls is given here.

Legend:
SH-SY5Y [1] = test: Neuroprotective activity against ATRA-differentiated and MPP+ induced cell death in human SH-SY5Y cells assessed as cell death at 0.1 uM incubated for 24 hrs by propidium iodide staining based fluorescence assay (reference value: 100%); format: functional
Procedure, shortened: (§1)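 ATRA-differentiated SH-SY5Y co-treated with compound and 5 mM MPP+ for 24 h; cell death by propidium iodide fluorescence, MPP+-treated signal set to 100 %.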

SH-SY5Y [2] = test: Neuroprotective activity against ATRA-differentiated and 3-NPA induced cell death in human SH-SY5Y cells assessed as cell death at 0.1 uM incubated for 48 hrs by propidium iodide staining based fluorescence assay (reference value: 100%); format: functional
Procedure, shortened: (§2)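 ATRA-differentiated SH-SY5Y co-treated with compound and 20 mM 3-nitropropionic acid for 48 h; cell death by propidium iodide fluorescence, 3-NPA-treated signal set to 100 %.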

[3] = Selectivity index, ratio of IC50 for electric eel AChE to IC50 for equine serum BChE
Procedure, shortened: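 Ratio of IC50 values from modified Ellman spectrophotometric assays with electric eel AChE and equine serum BChE. Each used enzyme at 0.2 U/mL final, acetylthiocholine or butyrylthiocholine at 40 μM, and DTNB at 100 μM. Inhibitors were dissolved in DMSO, diluted in water, and tested at five concentrations in triplicate. IC50 came from regression of v0/vi against inhibitor concentration.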

SH-SY5Y [4] = test: Neuroprotective activity against ATRA-differentiated and MPP+ induced cell death in human SH-SY5Y cells assessed as cell death at 1 uM incubated for 24 hrs by propidium iodide staining based fluorescence assay (reference value: 100%); format: functional; procedure, shortened: as §1
SH-SY5Y [5] = test: Neuroprotective activity against ATRA-differentiated and 3-NPA induced cell death in human SH-SY5Y cells assessed as cell death at 10 uM incubated for 48 hrs by propidium iodide staining based fluorescence assay (reference value: 100%); format: functional; procedure, shortened: as §2
SH-SY5Y [6] = test: Inhibition of MPP+ induced mitochondrial superoxide radical production in human SH-SY5Y cells at 0.1 to 10 uM incubated for 24 hrs by MitoSOX staining based microplate reader assay; format: functional, cell-based; details: dose 0.1-10 µM
Procedure, shortened: (§3)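 Neuron-like SH-SY5Y (20 000 cells/well) co-treated with 5 mM MPP+ and compound for 24 h; plates centrifuged, medium replaced by 5 μM MitoSOX in HBSS, 30 min at 37 °C, fluorescence 500/580 nm; MPP+ signal set to 100 %; triplicates on at least four independent days.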

SH-SY5Y [7] = test: Neuroprotective activity against MPP+ induced cell death in human SH-SY5Y cells assessed as cell death at 1 uM by YOPRO-1 staining based assay; format: functional
Procedure, shortened: (§4)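 Neuron-like SH-SY5Y co-treated with compound and 5 mM MPP+ for 24 h; centrifuged at 500 × g, medium replaced by 1 μM YO-PRO1 in PBS for 15 min at room temperature; fluorescence 488/530 nm; MPP+ signal set to 100 %; triplicates on at least three independent days.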

Cholinesterase = Cholinesterase (Equus caballus, UniProt P81908); test: Inhibition of equine serum BChE using butyrylthiocholine as substrate by Ellman's method
Sequence of Cholinesterase (P81908 whole entry): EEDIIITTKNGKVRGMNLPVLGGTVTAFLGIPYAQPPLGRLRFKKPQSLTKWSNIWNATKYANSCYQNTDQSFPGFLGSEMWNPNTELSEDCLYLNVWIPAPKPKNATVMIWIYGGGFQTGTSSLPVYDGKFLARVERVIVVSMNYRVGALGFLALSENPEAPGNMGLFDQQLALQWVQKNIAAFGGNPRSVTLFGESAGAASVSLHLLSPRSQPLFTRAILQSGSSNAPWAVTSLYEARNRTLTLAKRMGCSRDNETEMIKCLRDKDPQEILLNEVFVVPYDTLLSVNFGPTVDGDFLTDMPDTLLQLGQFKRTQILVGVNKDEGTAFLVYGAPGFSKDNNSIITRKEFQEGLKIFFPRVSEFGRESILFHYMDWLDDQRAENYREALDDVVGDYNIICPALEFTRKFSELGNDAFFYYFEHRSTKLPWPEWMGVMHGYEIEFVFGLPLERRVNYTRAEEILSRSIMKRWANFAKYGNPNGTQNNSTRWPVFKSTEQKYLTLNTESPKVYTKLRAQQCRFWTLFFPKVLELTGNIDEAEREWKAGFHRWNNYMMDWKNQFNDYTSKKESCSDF
Procedure, shortened: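 Equine serum BChE (0.2 U/mL final) with 40 μM butyrylthiocholine and 100 μM DTNB, modified Ellman spectrophotometry; compounds from DMSO diluted in water, five inhibitor concentrations; IC50 from regression of v0/vi versus inhibitor concentration; triplicate.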

SH-SY5Y [8] = test: Neuroprotective activity against MPP+ induced cell death in human SH-SY5Y cells assessed as cell death at 1 uM incubated for 24 hrs by Cas-3, 7 staining based assay; format: functional
Procedure, shortened: (§5)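 Caspase-3/7 activation with Ac-DEVD-AFC substrate after 24 h co-treatment of neuron-like SH-SY5Y with compound and 5 mM MPP+; MPP+ signal set to 100 %; triplicates on at least three independent days.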

SH-SY5Y [9] = test: Inhibition of MPP+ induced mitochondrial depolarization in human SH-SY5Y cells at 0.1 uM incubated for 2 hrs by JC10 staining based confocal laser scanning microscopy; format: functional
Procedure, shortened: (§6)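 ATRA-differentiated SH-SY5Y co-treated with 5 mM MPP+ and compound for 2 h; mitochondrial membrane potential by JC10 ratiometric red/green signal (plate) and confocal imaging of JC10-stained cells (50 000 cells/well slides); DMSO control set to 100 %; triplicates on three independent days.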

SH-SY5Y [10] = test: Neuroprotective activity against ATRA-differentiated and MPP+ induced cell death in human SH-SY5Y cells assessed as cell death at 10 uM incubated for 24 hrs by propidium iodide staining based fluorescence assay (reference value: 100%); format: functional; procedure, shortened: as §1
SH-SY5Y [11] = test: Neuroprotective activity against ATRA-differentiated and 3-NPA induced cell death in human SH-SY5Y cells assessed as cell death at 1 uM incubated for 48 hrs by propidium iodide staining based fluorescence assay (reference value: 100%); format: functional; procedure, shortened: as §2
SH-SY5Y [12] = test: Inhibition of MPP+ induced superoxide radical production in human SH-SY5Y cells at 1 uM incubated for 24 hrs by microplate reader assay (reference value: 100%); format: functional
Procedure, shortened: (§7)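 Neuron-like SH-SY5Y co-treated with 5 mM MPP+ and compound for 24 h; centrifuged at 500 × g, medium replaced with 10 μM dihydroethidium in PBS for 30 min, fluorescence 500/580 nm; MPP+ signal set to 100 %; triplicates on at least four independent days.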

SH-SY5Y [13] = test: Neuroprotective activity against ATRA-differentiated and MPP+ induced cell death in human SH-SY5Y cells assessed as cell death at 1 uM by LDH release assay (reference value: 100%); format: functional
Procedure, shortened: (§8)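 ATRA-differentiated SH-SY5Y co-treated with 5 mM MPP+ and compound; cell death by commercial LDH release kit; MPP+ value set to 100 %; triplicates on at least three independent days.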

SH-SY5Y [14] = test: Cytotoxicity against human SH-SY5Y cells assessed as cell death at 10 uM incubated for 72 hrs by propidium iodide staining based fluorescence assay; format: toxicity
Procedure, shortened: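 SH-SY5Y differentiated to neuron-like phenotype with 10 μM all-trans retinoic acid for 48 h, 20 000 cells/well. Compounds from DMSO stocks (DMSO ≤0.5 %) added, then 72 h exposure. Control wells lysed with 1 % Triton X-100 for 1 min, then all wells stained with propidium iodide for fluorescence read-out. Dead-cell proportion expressed relative to Triton X-100-treated control.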

SH-SY5Y [15] = test: Inhibition of MPP+ induced mitochondrial depolarization in human SH-SY5Y cells at 1 uM incubated for 2 hrs by JC10 staining based confocal laser scanning microscopy; format: functional; procedure, shortened: as §6
Acetylcholinesterase = Acetylcholinesterase (Electrophorus electricus, UniProt O42275); test: Inhibition of electric eel AChE using acetylthiocholine as substrate by Ellman's method
Sequence of Acetylcholinesterase (O42275 whole entry): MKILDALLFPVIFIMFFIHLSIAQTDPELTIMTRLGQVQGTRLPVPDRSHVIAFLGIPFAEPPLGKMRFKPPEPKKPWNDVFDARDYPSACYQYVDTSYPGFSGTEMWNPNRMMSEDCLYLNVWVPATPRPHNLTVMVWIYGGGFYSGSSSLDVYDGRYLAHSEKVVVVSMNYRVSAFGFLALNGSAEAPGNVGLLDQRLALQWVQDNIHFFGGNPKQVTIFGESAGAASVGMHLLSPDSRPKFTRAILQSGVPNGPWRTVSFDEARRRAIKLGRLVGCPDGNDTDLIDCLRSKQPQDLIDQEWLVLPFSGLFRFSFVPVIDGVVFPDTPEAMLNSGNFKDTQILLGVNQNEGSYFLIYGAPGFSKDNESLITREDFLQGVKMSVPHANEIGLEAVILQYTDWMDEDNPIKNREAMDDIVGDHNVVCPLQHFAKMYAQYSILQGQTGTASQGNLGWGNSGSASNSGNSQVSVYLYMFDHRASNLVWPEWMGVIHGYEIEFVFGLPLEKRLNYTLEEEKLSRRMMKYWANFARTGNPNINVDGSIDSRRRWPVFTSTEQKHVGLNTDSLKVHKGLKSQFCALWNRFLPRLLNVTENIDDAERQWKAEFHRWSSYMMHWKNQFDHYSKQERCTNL

SH-SY5Y [16] = test: Inhibition of MPP+ induced mitochondrial superoxide radical production in human SH-SY5Y cells at 1 uM incubated for 24 hrs by MitoSOX staining based microplate reader assay (reference value: 100%); format: functional; procedure, shortened: as §3
SH-SY5Y [17] = test: Inhibition of MPP+ induced mitochondrial depolarization in human SH-SY5Y cells at 0.1 to 1 uM incubated for 2 hrs by JC10 staining based confocal laser scanning microscopy; format: functional, cell-based; details: dose 0.1-1 µM; procedure, shortened: as §6
SH-SY5Y [18] = test: Inhibition of MPP+ induced mitochondrial superoxide radical production in human SH-SY5Y cells at 10 uM incubated for 24 hrs by MitoSOX staining based microplate reader assay (reference value: 100%); format: functional; procedure, shortened: as §3
SH-SY5Y [19] = test: Neuroprotective activity against MPP+ induced cell death in human SH-SY5Y cells assessed as cell death at 10 uM by YOPRO-1 staining based assay; format: functional; procedure, shortened: as §4
SH-SY5Y [20] = test: Neuroprotective activity against MPP+ induced cell death in human SH-SY5Y cells assessed as decrease in PARP1 cleavage at 1 to 10 uM incubated for 24 hrs by immunoblotting analysis; format: functional, cell-based; details: dose 1-10 µM
[21] = molecular target: Mitogen-activated protein kinase; ERK1/ERK2 (Homo sapiens) (UniProt P27361+P28482); test: Inhibition of MPP+ induced ERK1/2 phosphorylation in human SH-SY5Y cells at 10 uM incubated for 24 hrs by Western blotting analysis; format: cell-based
Sequence of Mitogen-activated protein kinase; ERK1/ERK2 (Homo sapiens) (P27361 whole entry, looked up): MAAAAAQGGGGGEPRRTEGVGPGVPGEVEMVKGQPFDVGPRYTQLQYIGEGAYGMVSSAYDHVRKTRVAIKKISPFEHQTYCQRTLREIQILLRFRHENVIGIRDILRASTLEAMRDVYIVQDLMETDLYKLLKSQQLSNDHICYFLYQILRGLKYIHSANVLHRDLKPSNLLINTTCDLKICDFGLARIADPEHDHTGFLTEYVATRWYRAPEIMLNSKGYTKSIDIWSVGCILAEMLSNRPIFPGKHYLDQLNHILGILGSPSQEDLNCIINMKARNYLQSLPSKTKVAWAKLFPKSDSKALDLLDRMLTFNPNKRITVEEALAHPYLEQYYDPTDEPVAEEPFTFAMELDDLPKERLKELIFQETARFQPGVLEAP
Sequence of Mitogen-activated protein kinase; ERK1/ERK2 (Homo sapiens) (P28482 whole entry, looked up): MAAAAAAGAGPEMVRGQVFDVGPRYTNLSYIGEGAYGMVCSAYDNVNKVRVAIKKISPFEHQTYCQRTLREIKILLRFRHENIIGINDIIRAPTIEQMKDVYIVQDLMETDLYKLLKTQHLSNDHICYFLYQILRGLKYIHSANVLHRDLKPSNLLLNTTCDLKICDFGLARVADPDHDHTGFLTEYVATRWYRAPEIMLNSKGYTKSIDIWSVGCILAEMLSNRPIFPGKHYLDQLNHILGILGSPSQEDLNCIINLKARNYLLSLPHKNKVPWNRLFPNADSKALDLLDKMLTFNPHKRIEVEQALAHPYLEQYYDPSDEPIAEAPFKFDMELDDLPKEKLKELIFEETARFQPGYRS
Procedure, shortened: (§9)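 ATRA-differentiated neuron-like SH-SY5Y co-treated with 5 mM MPP+ and compound for 24 h, lysed in RIPA buffer, SDS-PAGE, transfer to nitrocellulose, immunoblot for p-Akt (Ser473) and ERK1/2; HSP90 and β-actin loading controls; ECL chemiluminescence imaged by CCD camera.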

SH-SY5Y [22] = test: Neuroprotective activity against ATRA-differentiated and MPP+ induced cell death in human SH-SY5Y cells assessed as cell death at 10 uM by LDH release assay (reference value: 100%); format: functional; procedure, shortened: as §8
SH-SY5Y [23] = test: Inhibition of MPP+ induced superoxide radical production in human SH-SY5Y cells at 10 uM incubated for 24 hrs by microplate reader assay (reference value: 100%); format: functional; procedure, shortened: as §7
SH-SY5Y [24] = test: Inhibition of MPP+ induced Akt phosphorylation at Ser473 residues in human SH-SY5Y cells at 1 to 10 uM incubated for 24 hrs by Western blotting analysis; format: cell-based; details: dose 1-10 µM; procedure, shortened: as §9
SH-SY5Y [25] = test: Neuroprotective activity against MPP+ induced cell death in human SH-SY5Y cells assessed as cell death at 10 uM incubated for 24 hrs by Cas-3, 7 staining based assay; format: functional; procedure, shortened: as §5
SH-SY5Y [26] = test: Inhibition of MPP+ induced superoxide radical production in ATRA-differentiated human SH-SY5Y cells at 1 uM incubated for 24 hrs by MitoSOX staining based confocal laser scanning microscopy; format: functional, cell-based
Procedure, shortened: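 50 000 cells seeded on chamber slides, ATRA-differentiated, co-treated with 5 mM MPP+ and compound for 24 h, then stained with MitoSOX and imaged by confocal laser-scanning microscopy (63× objective).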

SH-SY5Y [27] = test: Potentiation of MPP+ induced toxicity in human SH-SY5Y cells assessed as increase in cell death at 10 uM; format: cell-based
Procedure, shortened: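 Neuron-like SH-SY5Y co-treated for 24 h with 5 mM MPP+, compound and CB2 inverse agonist AM630 or antagonist SR144528 at 0.1, 1 or 10 μM; CB2 ligands also tested alone and with MPP+; cell death read-out; triplicates on three independent days.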

SH-SY5Y [28] = test: Cytotoxicity against human SH-SY5Y cells at 10 uM; format: toxicity, cell-based
Procedure, shortened: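 SH-SY5Y differentiated to neuron-like phenotype with 10 μM all-trans retinoic acid for 48 h, 20 000 cells/well, then exposed to compound for 72 h (DMSO ≤0.5 %). Propidium iodide exclusion fluorescence; dead-cell proportion expressed relative to Triton X-100 (1 %, 1 min) lysed control.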

SMILES | Activity (SH-SY5Y [1]) | Activity (SH-SY5Y [2]) | Ratio IC50 [3] | Activity (SH-SY5Y [4]) | Activity (SH-SY5Y [5]) | Activity (SH-SY5Y [7]) | IC50 (Cholinesterase) | Activity (SH-SY5Y [8]) | Activity (SH-SY5Y [10]) | Activity (SH-SY5Y [11]) | inhibition at 1 µM (SH-SY5Y [12]) | Activity (SH-SY5Y [13]) | Activity (SH-SY5Y [14]) | inhibition at 1 µM (SH-SY5Y [15]) | IC50 (Acetylcholinesterase) | inhibition at 10 µM (SH-SY5Y [18]) | Activity (SH-SY5Y [19]) | Activity (SH-SY5Y [22]) | inhibition at 10 µM (SH-SY5Y [23]) | further results
Cc1ccn2c3c(nc2c1)-c1ccccc1NC31CCCCC1 | 60.8% | 75.5% | 1.57 | 38.2% | 55.2% | 58.1% | 10.4 µM | 52.6% | 75% | 62.6% | 67.1% | 65.4% | 11.4% | 100% | 16.4 µM |  |  |  |  | inhibition (SH-SY5Y [6]): inactive; inhibition at 0.1 µM (SH-SY5Y [9]): 78.7%
c1ccc2c(c1)NC1(CCCCC1)c1c-2nc2ccccn12 | 57% | 78.5% | 1.72 | 37.3% | 65.8% | 58.7% | 19.8 µM | 59.1% | 52.7% | 64% | 59.9% | 65.1% | 12.2% | 70.6% | 34 µM |  |  |  |  | inhibition at 1 µM (SH-SY5Y [16]): 61.7%
O=c1c2ccccc2[se]n1-c1ccccc1 [EBSELEN] | 99.5% | 118.7% | 1.05 | 80% | 132.9% |  | 12.1 µM |  | 27.5% | 112% |  |  | 18.3% |  | 12.7 µM | 63.3% | 53.4% | 59.2% | 57.1% | inhibition (SH-SY5Y [17]): inactive; Activity (SH-SY5Y [20]): Active; inhibition [21]: inactive; inhibition (SH-SY5Y [24]): inactive
Brc1ccc2nc3c(n2c1)C1(CCCC1)Nc1ccccc1-3 | 66.4% | 78.4% | 2.51 | 31.8% | 59.7% | 47.3% | 10.7 µM | 49.4% | 27.5% | 63.9% |  | 58.5% | 12.2% | 78.5% | 27 µM | 41.3% | 43.5% | 51.9% | 52.2% | Activity (SH-SY5Y [25]): 72.6%; inhibition (SH-SY5Y [26]): Active
Cc1ccc(Cn2nc(C(=O)N[C@@H]3C(C)(C)[C@@H]4CC[C@@]3(C)C4)cc2-c2ccc(Cl)c(C)c2)cc1 |  |  |  |  |  |  |  |  |  |  |  |  |  |  |  |  |  |  |  | Activity (SH-SY5Y [27]): Toxic; Activity (SH-SY5Y [28]): Non-Toxic
